Assays:
MCF7 [1] = experiment: Cytotoxicity against human MCF7 cells after 6 days by SRB colorimetric assay; format: functional, cell-based; settings: MCF7, 144 h
HT-29 [2] = experiment: Upregulation of IMP-1 gene expression in human HT-29 cells at IC50 after 48 hrs by cDNA microarray technique relative to control; format: functional
MCF7 [3] = experiment: Down regulation of ENST00000295859 gene expression in human MCF7 cells at IC50 after 48 hrs by cDNA microarray technique relative to control; format: functional
Summary of the method: (§1)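 Cells (8 × 10⁶) were cultured in DMEM with 10% heat-inactivated FBS at 37 °C under 5% CO₂. They were exposed for 48 h to compound at its IC₅₀, with DMSO-treated parallel cultures as controls (final DMSO ≤0.1% v/v). Total RNA was isolated by trizol/chloroform phase separation, RNeasy column cleanup and on-column DNase, then quantified by OD260/OD280. Expression was profiled by cDNA microarray relative to control.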

MCF7 [4] = experiment: Down regulation of C21orf42 gene expression in human MCF7 cells at IC50 after 48 hrs by cDNA microarray technique relative to control; format: functional
Summary of the method: (§2)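 8 × 10⁶ cells exposed 48 h to compound at its IC50 concentration; total RNA isolated with trizol/chloroform and RNeasy columns including on-column DNase step; RNA quantified by OD 260/280; DMSO-treated cultures as control.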

HT-29 [5] = experiment: Upregulation of HOXB8 gene expression in human HT-29 cells at IC50 after 48 hrs by cDNA microarray technique relative to control; format: functional
HT-29 [6] = experiment: Down regulation of HAS2 gene expression in human HT-29 cells at IC50 after 48 hrs by cDNA microarray technique relative to control; format: functional; summary of the method: as §1
HT-29 [7] = experiment: Down regulation of PGLYRP4 gene expression in human HT-29 cells at IC50 after 48 hrs by cDNA microarray technique relative to control; format: functional
HT-29 [8] = experiment: Down regulation of P53AIP1 gene expression in human HT-29 cells at IC50 after 48 hrs by cDNA microarray technique relative to control; format: functional
HT-29 [9] = experiment: Down regulation of LOC144448 gene expression in human HT-29 cells at IC50 after 48 hrs by cDNA microarray technique relative to control; format: functional
HT-29 [10] = experiment: Down regulation of NBEA gene expression in human HT-29 cells at IC50 after 48 hrs by cDNA microarray technique relative to control; format: functional
HT-29 [11] = experiment: Down regulation of TMEM27 gene expression in human HT-29 cells at IC50 after 48 hrs by cDNA microarray technique relative to control; format: functional
MCF7 [12] = experiment: Upregulation of NRTN gene expression in human MCF7 cells at IC50 after 48 hrs by cDNA microarray technique relative to control; format: functional
MCF7 [13] = experiment: Upregulation of ZNF141 gene expression in human MCF7 cells at IC50 after 48 hrs by cDNA microarray technique relative to control; format: functional
MCF7 [14] = experiment: Upregulation of CD84 gene expression in human MCF7 cells at IC50 after 48 hrs by cDNA microarray technique relative to control; format: functional
MCF7 [15] = experiment: Upregulation of SPACA3 gene expression in human MCF7 cells at IC50 after 48 hrs by cDNA microarray technique relative to control; format: functional
MCF7 [16] = experiment: Down regulation of RAC2 gene expression in human MCF7 cells at IC50 after 48 hrs by cDNA microarray technique relative to control; format: functional
HT-29 [17] = experiment: Down regulation of BAP1 gene expression in human HT-29 cells at IC50 after 48 hrs by cDNA microarray technique relative to control; format: functional; summary of the method: as §2
HT-29 [18] = experiment: Down regulation of LOC203427 gene expression in human HT-29 cells at IC50 after 48 hrs by cDNA microarray technique relative to control; format: functional
HT-29 [19] = experiment: Down regulation of FLOT1 gene expression in human HT-29 cells at IC50 after 48 hrs by cDNA microarray technique relative to control; format: functional; summary of the method: as §1
HT-29 [20] = experiment: Down regulation of PCSK9 gene expression in human HT-29 cells at IC50 after 48 hrs by cDNA microarray technique relative to control; format: functional
HT-29 [21] = experiment: Down regulation of PYCRL gene expression in human HT-29 cells at IC50 after 48 hrs by cDNA microarray technique relative to control; format: functional
HT-29 [22] = experiment: Down regulation of TNPO1 gene expression in human HT-29 cells at IC50 after 48 hrs by cDNA microarray technique relative to control; format: functional
HT-29 [23] = experiment: Down regulation of SNRP70 gene expression in human HT-29 cells at IC50 after 48 hrs by cDNA microarray technique relative to control; format: functional
HT-29 [24] = experiment: Down regulation of ANP32C gene expression in human HT-29 cells at IC50 after 48 hrs by cDNA microarray technique relative to control; format: functional; summary of the method: as §2
HT-29 [25] = experiment: Down regulation of D4S234E gene expression in human HT-29 cells at IC50 after 48 hrs by cDNA microarray technique relative to control; format: functional; summary of the method: as §2
HT-29 [26] = experiment: Down regulation of OR4K15 gene expression in human HT-29 cells at IC50 after 48 hrs by cDNA microarray technique relative to control; format: functional
MCF7 [27] = experiment: Upregulation of ST3GAL1 gene expression in human MCF7 cells at IC50 after 48 hrs by cDNA microarray technique relative to control; format: functional
MCF7 [28] = experiment: Upregulation of SCGB1D2 gene expression in human MCF7 cells at IC50 after 48 hrs by cDNA microarray technique relative to control; format: functional
MCF7 [29] = experiment: Upregulation of UNQ739 gene expression in human MCF7 cells at IC50 after 48 hrs by cDNA microarray technique relative to control; format: functional
MCF7 [30] = experiment: Upregulation of CALM1 gene expression in human MCF7 cells at IC50 after 48 hrs by cDNA microarray technique relative to control; format: functional
MCF7 [31] = experiment: Upregulation of CD1B gene expression in human MCF7 cells at IC50 after 48 hrs by cDNA microarray technique relative to control; format: functional
MCF7 [32] = experiment: Down regulation of LTBP2 gene expression in human MCF7 cells at IC50 after 48 hrs by cDNA microarray technique relative to control; format: functional
MCF7 [33] = experiment: Down regulation of TSGA10 gene expression in human MCF7 cells at IC50 after 48 hrs by cDNA microarray technique relative to control; format: functional
HT-29 [34] = experiment: Upregulation of PLOD2 gene expression in human HT-29 cells at IC50 after 48 hrs by cDNA microarray technique relative to control; format: functional
HT-29 [35] = experiment: Upregulation of TP53INP1 gene expression in human HT-29 cells at IC50 after 48 hrs by cDNA microarray technique relative to control; format: functional
HT-29 [36] = experiment: Down regulation of VPS18 gene expression in human HT-29 cells at IC50 after 48 hrs by cDNA microarray technique relative to control; format: functional
HT-29 [37] = experiment: Down regulation of ARPC4 gene expression in human HT-29 cells at IC50 after 48 hrs by cDNA microarray technique relative to control; format: functional; summary of the method: as §2
HT-29 [38] = experiment: Down regulation of POLE gene expression in human HT-29 cells at IC50 after 48 hrs by cDNA microarray technique relative to control; format: functional

Structure (SMILES): COC(CN(c1ccccc1CO)S(=O)(=O)c1ccccc1[N+](=O)[O-])n1cnc2ncnc(Cl)c21 (racemic)
- IC50 (MCF7 [1]): 3.25 µM
- fold change (FC) (HT-29 [2]): 2.88
- fold change (FC) (MCF7 [3]): -2.27
- fold change (FC) (MCF7 [4]): -2.31
- fold change (FC) (HT-29 [5]): 2.11
- fold change (FC) (HT-29 [6]): -2.01
- fold change (FC) (HT-29 [7]): -2.02
- fold change (FC) (HT-29 [8]): -2.06
- fold change (FC) (HT-29 [9]): -2.45
- fold change (FC) (HT-29 [10]): -2.89
- fold change (FC) (HT-29 [11]): -2.99
- fold change (FC) (MCF7 [12]): 4.22
- fold change (FC) (MCF7 [13]): 4.04
- fold change (FC) (MCF7 [14]): 3.37
- fold change (FC) (MCF7 [15]): 2.21
- fold change (FC) (MCF7 [16]): -2.29

Structure (SMILES): O=C(OCC1c2ccccc2-c2ccccc21)N1CC(n2cnc3c(Cl)ncnc32)OCc2ccccc21 (racemic)
- fold change (FC) (HT-29 [17]): -2.13
- fold change (FC) (HT-29 [18]): -2.13
- fold change (FC) (HT-29 [19]): -2.19
- fold change (FC) (HT-29 [20]): -2.32
- fold change (FC) (HT-29 [21]): -2.36
- fold change (FC) (HT-29 [22]): -2.5
- fold change (FC) (HT-29 [23]): -2.78
- fold change (FC) (HT-29 [24]): -2.81
- fold change (FC) (HT-29 [25]): -2.91
- fold change (FC) (HT-29 [26]): -3.6
- fold change (FC) (MCF7 [27]): 6.38
- fold change (FC) (MCF7 [28]): 6.02
- fold change (FC) (MCF7 [29]): 4.07
- fold change (FC) (MCF7 [30]): 2.99
- fold change (FC) (MCF7 [31]): 2.31
- fold change (FC) (MCF7 [32]): -3.28
- fold change (FC) (MCF7 [33]): -3.3
- fold change (FC) (HT-29 [34]): 2.76
- fold change (FC) (HT-29 [35]): 2.58
- fold change (FC) (HT-29 [36]): -2.04
- fold change (FC) (HT-29 [37]): -2.07
- fold change (FC) (HT-29 [38]): -2.12

From ChEMBL document CHEMBL1821604, “Anticancer activity and cDNA microarray studies of a (RS)-1,2,3,5-tetrahydro-4,1-benzoxazepine-3-yl]-6-chloro-9H-purine, and an acyclic (RS)-O,N-acetalic 6-chloro-7H-purine” (Eur J Med Chem, 2011)
